Source: ChEMBL document CHEMBL4346747, “Alkynamide phthalazinones as a new class of TbrPDEB1 inhibitors” (Bioorg Med Chem, 2019)

Assays:
[1] = tested on: Trypanosoma brucei; test: Antitrypanosomal activity against suramin sensitive Trypanosoma brucei Squib427 trypomastigotes assessed as reduction in parasitic cell viability measured after 72 hrs by resazurin dye based fluorimetric analysis; type: functional, organism-based; conditions: Squib427, 72 h
Outline: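 Suramin-sensitive Squib-427 trypomastigotes cultured in HMI-9 with 10% heat-inactivated FCS at 37 °C, 5% CO2. About 1.5 × 10^4 parasites per well, five concentrations (64, 16, 4, 1, 0.25 μM), DMSO ≤0.5%, 72 h at 37 °C. Resazurin added, fluorescence read 24 h later (ex 550/em 590 nm) as % viability reduction vs control. Suramin reference; duplicate experiments, mean ± S.E.M.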

[2] = Cytotoxicity against human MRC5 SV2 cells assessed as reduction in cell viability measured after 72 hrs by resazurin dye based fluorimetric analysis
[3] = biological target: T1, Class 1 phosphodiesterase PDEB1 (Trypanosoma brucei, UniProt Q8WQX9); test: Inhibition of Trypanosoma brucei PDEB1 catalytic domain (565 to 918 residues) expressed in Escherichia coli BL21 incubated for 20 mins using cAMP as substrate by PDELight HTS cAMP phosphodiesterase Kit based luminometry
T1 sequence (Q8WQX9 whole entry): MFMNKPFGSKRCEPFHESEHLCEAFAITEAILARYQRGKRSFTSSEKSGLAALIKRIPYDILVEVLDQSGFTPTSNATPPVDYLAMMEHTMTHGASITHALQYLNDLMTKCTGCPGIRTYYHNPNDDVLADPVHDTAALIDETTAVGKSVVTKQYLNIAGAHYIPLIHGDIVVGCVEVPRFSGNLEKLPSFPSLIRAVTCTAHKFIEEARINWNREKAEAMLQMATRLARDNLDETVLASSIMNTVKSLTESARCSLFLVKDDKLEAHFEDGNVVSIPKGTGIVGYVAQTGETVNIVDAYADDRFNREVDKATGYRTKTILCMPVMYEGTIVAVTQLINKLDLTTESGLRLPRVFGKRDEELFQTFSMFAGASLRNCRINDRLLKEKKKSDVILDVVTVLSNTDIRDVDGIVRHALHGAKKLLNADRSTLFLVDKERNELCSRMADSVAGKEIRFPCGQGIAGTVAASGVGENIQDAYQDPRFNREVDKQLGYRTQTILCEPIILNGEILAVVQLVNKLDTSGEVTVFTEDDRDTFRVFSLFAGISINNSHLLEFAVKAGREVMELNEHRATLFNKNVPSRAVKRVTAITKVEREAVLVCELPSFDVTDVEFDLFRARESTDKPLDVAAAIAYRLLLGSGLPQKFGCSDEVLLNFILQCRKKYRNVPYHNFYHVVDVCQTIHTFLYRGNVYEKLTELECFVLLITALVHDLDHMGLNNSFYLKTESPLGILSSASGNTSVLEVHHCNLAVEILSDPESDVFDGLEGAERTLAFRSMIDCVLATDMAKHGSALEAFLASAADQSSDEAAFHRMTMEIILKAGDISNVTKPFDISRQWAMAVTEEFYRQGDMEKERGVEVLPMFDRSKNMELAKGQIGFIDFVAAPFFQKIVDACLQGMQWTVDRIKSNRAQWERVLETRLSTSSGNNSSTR

[4] = Cytotoxicity against human MRC5 SV2 cells assessed as reduction in cell viability at 64 uM measured after 72 hrs by resazurin dye based fluorimetric analysis
[5] = biological target: 3',5'-cyclic-AMP phosphodiesterase 4B (Homo sapiens, UniProt Q07343); test: Inhibition of human PDE4B catalytic domain incubated for 20 mins using cAMP as substrate by PDELight HTS cAMP phosphodiesterase Kit based luminometry
[6] = tested on: Trypanosoma brucei; test: Antitrypanosomal activity against bloodstream of Trypanosoma brucei trypanosomes assessed as increase in intracellular cAMP level at 3.2 uM measured per 5x10^6 cells after 4 hrs by direct cAMP enzyme immunoassay kit based ELISA (reference value: 6.66 pmol); type: functional
[7] = tested on: Trypanosoma brucei; test: Antitrypanosomal activity against bloodstream of Trypanosoma brucei trypanosomes assessed as increase in intracellular cAMP level at 8 uM measured per 5x10^6 cells after 4 hrs by direct cAMP enzyme immunoassay kit based ELISA (reference value: 6.66 pmol); type: functional

Sequence of 3',5'-cyclic-AMP phosphodiesterase 4B (Q07343 whole entry, the tested form may be a part): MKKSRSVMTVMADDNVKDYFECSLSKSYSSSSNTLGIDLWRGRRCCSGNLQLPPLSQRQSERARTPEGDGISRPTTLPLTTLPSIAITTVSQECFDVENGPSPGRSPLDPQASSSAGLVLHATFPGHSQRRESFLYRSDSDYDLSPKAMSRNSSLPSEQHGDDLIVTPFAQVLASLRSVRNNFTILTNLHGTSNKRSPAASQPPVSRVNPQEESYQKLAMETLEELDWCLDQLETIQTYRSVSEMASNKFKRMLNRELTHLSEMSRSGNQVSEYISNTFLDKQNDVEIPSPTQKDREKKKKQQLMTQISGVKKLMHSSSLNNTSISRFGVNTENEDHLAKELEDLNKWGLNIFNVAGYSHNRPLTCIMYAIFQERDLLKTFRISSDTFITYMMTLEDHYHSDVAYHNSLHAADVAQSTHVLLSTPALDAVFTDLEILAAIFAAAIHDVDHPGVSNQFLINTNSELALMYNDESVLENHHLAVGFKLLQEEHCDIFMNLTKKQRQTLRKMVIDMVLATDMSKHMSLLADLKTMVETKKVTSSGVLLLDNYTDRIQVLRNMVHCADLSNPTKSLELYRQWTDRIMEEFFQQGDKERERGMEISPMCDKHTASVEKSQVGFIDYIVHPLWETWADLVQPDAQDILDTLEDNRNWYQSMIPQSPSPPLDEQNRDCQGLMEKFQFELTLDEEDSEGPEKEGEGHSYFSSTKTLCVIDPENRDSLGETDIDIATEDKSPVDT

SMILES	Ki [3]	also measured
COc1ccc(C2=NN(C(C)C)C(=O)[C@@H]3CC=CC[C@H]23)cc1-c1ccc(C(=O)NCC(N)=O)cc1		IC50 ([1]; read-out: pIC50 (converted)): 6310 nM; CC50 at 72 h [2]: 31600 nM
COc1ccc(C2=NN(C3CCCCCC3)C(=O)[C@@H]3CC=CC[C@H]23)cc1-c1ccc(C(=O)NCC(N)=O)cc1		IC50 ([1]; read-out: pIC50 (converted)): 5010 nM; CC50 at 72 h [2]: 39800 nM
COc1ccc(C2=NN(C3CCCCCC3)C(=O)[C@@H]3CC=CC[C@H]23)cc1-c1ccc2c(c1)CNC2=O	1580 nM	
COc1ccc(C2=NN(C(C)C)C(=O)[C@@H]3CC=CC[C@H]23)cc1N1CC(C(N)=O)C1	> 10000 nM	
COc1ccc(C2=NN(C3CCCCCC3)C(=O)[C@@H]3CC=CC[C@H]23)cc1-c1ccc(C(=O)NCC(N)=O)c(F)c1	794 nM	
COc1ccc(C2=NN(C3CCCCCC3)C(=O)[C@@H]3CC=CC[C@H]23)cc1C#CC(N)=O (relative stereo)		IC50 ([1]; read-out: pIC50 (converted)): 1000 nM; Activity [6]: 19.8 pmol; Activity [7]: 311 pmol; CC50 at 72 h [2]: 10000 nM
COc1ccc(C2=NN(C(C)C)C(=O)[C@@H]3CC=CC[C@H]23)cc1-c1ccc(C(N)=O)s1 (relative stereo)	10000 nM	
CCCCNC(=O)C1CN(c2cc(C3=NN(C(C)C)C(=O)[C@@H]4CC=CC[C@H]34)ccc2OC)C1 (relative stereo)	> 10000 nM	
COc1ccc(C2=NN(C(C)C)C(=O)[C@@H]3CC=CC[C@H]23)cc1-c1ccc(C(=O)NCC(N)=O)s1 (relative stereo)	> 10000 nM	
COc1ccc(C2=NN(C(C)C)C(=O)[C@@H]3CC=CC[C@H]23)cc1N1CC(C(=O)NCC(N)=O)C1 (relative stereo)	> 10000 nM	
COc1cc(C(=O)NCC(N)=O)ccc1-c1cc(C2=NN(C3CCCCCC3)C(=O)[C@@H]3CC=CC[C@H]23)ccc1OC (relative stereo)	7940 nM	
COc1ccc(C2=NN(C(C)C)C(=O)[C@@H]3CC=CC[C@H]23)cc1N1CC(C(=O)NCc2ccco2)C1 (relative stereo)	> 10000 nM	
COc1ccc(C2=NN(C3CCCCCC3)C(=O)[C@@H]3CC=CC[C@H]23)cc1-c1ccc(C(=O)NCC(N)=O)c(C)c1 (relative stereo)	2000 nM	

Continued, in another order:

Ki [3]	SMILES	also measured
1260 nM	COCCN1Cc2cc(-c3cc(C4=NN(C5CCCCCC5)C(=O)[C@@H]5CC=CC[C@H]45)ccc3OC)ccc2C1=O (relative stereo)	
> 10000 nM	COc1ccc(C2=NN(C3CCCCCC3)C(=O)[C@@H]3CC=CC[C@H]23)cc1C#Cc1cnco1 (relative stereo)	
3980 nM	C#Cc1cc(C2=NN(C3CCCCCC3)C(=O)[C@@H]3CC=CC[C@H]23)ccc1OC (relative stereo)	
> 10000 nM	CCCCNC(=O)c1ccc(-c2cc(C3=NN(C(C)C)C(=O)[C@@H]4CC=CC[C@H]34)ccc2OC)s1 (relative stereo)	
> 10000 nM	COc1ccc(C2=NN(C(C)C)C(=O)[C@@H]3CC=CC[C@H]23)cc1-c1ccc(C(=O)NCc2ccco2)s1 (relative stereo)	
501 nM	COc1ccc(C2=NN(C3CCCCCC3)C(=O)[C@@H]3CC=CC[C@H]23)cc1C#CC(=O)NCc1ccco1 (relative stereo)	IC50 ([1]; read-out: IC50): 600 nM; IC50 ([1]; read-out: pIC50 (converted)): 631 nM; Activity [4]: Non-Toxic; CC50 at 72 h [2]: 50100 nM; Ki [5]: 398 nM
1000 nM	COc1ccc(C2=NN(C3CCCCCC3)C(=O)[C@@H]3CC=CC[C@H]23)cc1C#CC(=O)N1CCOCC1 (relative stereo)	
> 10000 nM	COc1ccc(C2=NN(C3CCCCCC3)C(=O)[C@@H]3CC=CC[C@H]23)cc1-c1ccc(C(=O)NCC(N)=O)cc1C (relative stereo)	
631 nM	COc1ccc(C2=NN(C3CCCCCC3)C(=O)[C@@H]3CC=CC[C@H]23)cc1C#CC(=O)NCC(N)=O (relative stereo)	IC50 ([1]; read-out: pIC50 (converted)): 3980 nM; CC50 at 72 h [2]: 3980 nM
398 nM	CCCCNC(=O)C#Cc1cc(C2=NN(C3CCCCCC3)C(=O)[C@@H]3CC=CC[C@H]23)ccc1OC (relative stereo)	IC50 ([1]; read-out: IC50): 600 nM; IC50 ([1]; read-out: pIC50 (converted)): 631 nM; Activity [4]: Non-Toxic; CC50 at 72 h [2]: > 63100 nM; Ki [5]: 631 nM
794 nM	COCCNC(=O)C#Cc1cc(C2=NN(C3CCCCCC3)C(=O)[C@@H]3CC=CC[C@H]23)ccc1OC (relative stereo)	IC50 ([1]; read-out: pIC50 (converted)): > 63100 nM; CC50 at 72 h [2]: > 63100 nM; Ki [5]: 1580 nM
> 10000 nM	COCCNC(=O)c1ccc(-c2cc(C3=NN(C(C)C)C(=O)[C@@H]4CC=CC[C@H]34)ccc2OC)s1 (relative stereo)	
6310 nM	COc1cc(-c2cc(C3=NN(C4CCCCCC4)C(=O)[C@@H]4CC=CC[C@H]34)ccc2OC)ccc1C(=O)NCC(N)=O (relative stereo)	
1260 nM	COc1ccc(C2=NN(C3CCCCCC3)C(=O)[C@@H]3CC=CC[C@H]23)cc1-c1ccc2c(c1)CN(CC(N)=O)C2=O (relative stereo)	
2000 nM	COc1ccc(C2=NN(C3CCCCCC3)C(=O)[C@@H]3CC=CC[C@H]23)cc1-c1ccc(C(=O)NCC(N)=O)cc1F (relative stereo)	
